The record followed here is ChEMBL document CHEMBL1799942, “Design, synthesis and antifungal activities of novel 1,2,4-triazole derivatives” (2011).

Values after ≈ are worked out from the molar mass of the structure shown. Some results are limits rather than exact numbers.

Holding throughout (assay type): functional
One experiment concerns Candida tropicalis. Nature of the experiment: Antifungal activity against Candida tropicalis by micro-broth dilution method. The procedure, abridged:
(§1)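 Micro-broth dilution per NCCLS M27-A2. The C. parapsilosis strain is the ATCC 0306392 quality-control standard tested in each assay; the C. tropicalis strain is a clinical isolate. Compounds were in DMSO, serially diluted in growth medium, inoculated and incubated at 35 °C. MIC80 is the first well with about 80% growth reduction relative to the drug-free well.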
(Dilution methods test growth across graded concentrations, often in twofold steps.)

A further experiment has as its system Candida parapsilosis. Nature of the experiment: Antifungal activity against Candida parapsilosis ATCC 0306392 by micro-broth dilution method. The following applies: Lodderomyces parapsilosis. The procedure, abridged:
as §1

The next experiment deals with Cryptococcus neoformans. The experiment is described as follows: Antifungal activity against Cryptococcus neoformans ATCC BLS108 after 72 hrs by micro-broth dilution method. The settings on record: ATCC BLS108, 72 h. The procedure, abridged: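 NCCLS M27-A2 microdilution on the ATCC BLS108 quality-control strain, tested in every assay. Compounds were taken up in DMSO, serially diluted in growth medium, inoculated and incubated at 35 °C. Growth was scored at 72 h. MIC80 is the first well with about 80% lower growth than the drug-free control well.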

Experiment [1] can be described thus: Antifungal activity against Fonsecaea compacta by micro-broth dilution method. The gist of the method:
(§2)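 Broth microdilution following the NCCLS yeast reference method (M27-A2), run on clinical isolates of filamentous fungi. Compounds were dissolved in DMSO, serially diluted in growth medium, inoculated and incubated at 35 °C. Growth was read at 7 days. MIC80 is the first well with about 80% less growth than the drug-free well.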

Another experiment relates to Candida albicans. Nature of the experiment: Antifungal activity against Candida albicans ATCC Y0109 after 24 hrs by micro-broth dilution method. The settings on record: ATCC Y0109, 24 h. The procedure, abridged:
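Micro-broth dilution per NCCLS M27-A2 on the quality-control standard strain ATCC Y0109, included in each assay. Compounds were dissolved in DMSO, serially diluted in growth medium, inoculated and incubated at 35 °C, with growth read at 24 h. MIC80 is the first well showing roughly 80% growth reduction versus the drug-free well.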

The subject of another experiment is Nannizzia gypsea. Nature of the experiment: Antifungal activity against Microsporum gypseum after 7 days by micro-broth dilution method. The settings on record: 168 h. The procedure, abridged:
as §2

Another experiment has as its system Trichophyton rubrum. The experiment is described as follows: Antifungal activity against Trichophyton rubrum after 7 days by micro-broth dilution method. The following applies: 168 h. The procedure, abridged: as §2
Another experiment concerns Aspergillus fumigatus. The experiment is described as follows: Antifungal activity against Aspergillus fumigatus after 7 days by micro-broth dilution method. The following applies: 168 h. The gist of the method:
as §2

On to `C[C@@H](c1ncncc1F)[C@](O)(Cn1cncn1)c1ccc(F)cc1F` [VORICONAZOLE], for which the MIC80 (usually an inhibitory concentration at the 80% level, which refers to growth in some studies and to a panel of isolates in others) was 0.25 µg/mL (≈ 0.716 µM) against Candida tropicalis; 1 µg/mL (≈ 2.86 µM) with Candida parapsilosis; 0.0156 µg/mL (≈ 0.0447 µM) with Cryptococcus neoformans; 0.0156 µg/mL (≈ 0.0447 µM) in experiment [1]; 0.0156 µg/mL (≈ 0.0447 µM) in the experiment with Candida albicans; 0.0039 µg/mL (≈ 0.0112 µM) with Nannizzia gypsea. Besides, the values for the MIC80 against Trichophyton rubrum and against Aspergillus fumigatus were 0.0039 µg/mL (≈ 0.0112 µM) and greater than 64 µg/mL, respectively.
